Reference: ChEMBL document CHEMBL2146369, “Oxazolo[3,2-a]pyridine. A new structural scaffold for the reversal of multi-drug resistance in Leishmania” (Bioorg Med Chem Lett, 2012)
Activity calls are given as the source filed them. The rule behind the calls is not given here.

Columns and labels:
Leishmania tropica [1] = assay: Potentiation of daunomycin-induced antileishmanial activity against promastigotes of multidrug-resistant Leishmania tropica assessed as fold decrease in daunomycin IC50 at 6 uM after 72 hrs by MTT assay; assay type: functional
How it was run: (§1)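 MDR L. tropica promastigotes given increasing DNM or miltefosine concentrations, with or without 6 µM modulator, for 72 h at 28 °C. Viability measured by MTT absorbance at 540 nm. IC50 taken for each condition. Reversal index is drug IC50 without modulator divided by IC50 with it. Three independent experiments.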

THP-1 = assay: Cytotoxicity against PMA-stimulated human THP1 cells after 72 hrs by MTT assay; assay type: cell-based; conditions: THP-1, 72 h
How it was run: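 THP-1 cells grown at 37 °C, 5% CO2 in RPMI-1640 with 10% iFBS, […], penicillin and streptomycin. Differentiated to macrophages with 20 ng/mL PMA for 48 h, then 24 h in fresh medium. MTT viability assay run as for parasites but incubated at 37 °C. IC50 determined.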

Leishmania tropica [2] = assay: Potentiation of miltefosine-induced antileishmanial activity against promastigotes of multidrug-resistant Leishmania tropica assessed as fold decrease in miltefosine IC50 at 6 uM after 72 hrs by MTT assay; assay type: functional; how it was run: as §1
Leishmania tropica [3] = assay: Potentiation of daunomycin-induced antileishmanial activity against promastigotes of multidrug-resistant Leishmania tropica at 3 to 8 uM after 72 hrs by MTT assay; assay type: functional, organism-based
Leishmania tropica [4] = assay: Resistance ratio of IC50 for multidrug-resistant Leishmania tropica and IC50 for wild type Leishmania tropica LRC; assay type: functional
How it was run: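 DNM-selected MDR and parental wild-type L. tropica promastigotes treated with increasing drug concentrations for 72 h at 28 °C. Viability read by MTT at 540 nm. Ratio of MDR IC50 to parental IC50 calculated.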

Leishmania tropica [5] = assay: Antileishmanial activity against promastigotes of wild type Leishmania tropica LRC after 72 hrs by MTT assay; assay type: functional, organism-based
How it was run: (§2)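 Promastigotes of wild-type L. tropica LRC clone or DNM-selected MDR line (kept in 150 µM DNM or 30 µM MLF), grown at 28 °C in modified RPMI 1640 with 20% heat-inactivated FBS. Exposed to compounds without DNM for 72 h at 28 °C. Viability read by MTT absorbance at 540 nm, expressed relative to untreated parasites.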

Leishmania tropica [6] = assay: Antileishmanial activity against promastigotes of multidrug-resistant Leishmania tropica after 72 hrs by MTT assay; assay type: functional, organism-based; how it was run: as §2

| SMILES | fold change (FC) (Leishmania tropica [1]) | IC50 (THP-1) | fold change (FC) (Leishmania tropica [2]) | other results |
| --- | --- | --- | --- | --- |
| COC(=O)C1=C(C)N2C[C@H](C)O[C@@]2(C)[C@@H](C(=O)OC)[C@@H]1c1cccc(Cl)c1 | >6 | > 400 µM | – | – |
| COC(=O)C1=C(C)N2C[C@@H](C)O[C@]2(C)[C@H](C(=O)OC(C)(C)C)[C@H]1c1cccc(Cl)c1 | – | > 400 µM | 8.7 | – |
| CC(=O)O[C@H]1C[C@](C)(O)[C@]23OC(C)(C)[C@H](C[C@H](OC(=O)c4ccco4)[C@]2(C)[C@H]1OC(C)=O)[C@H]3OC(=O)c1ccco1 | 4.7 | – | 6 | – |
| COC(=O)C1=C(C)N2CCO[C@@]2(C)[C@@H](C(=O)OC)[C@@H]1c1ccco1 (racemic) | – | > 400 µM | – | – |
| COC(=O)C1=C(C)N2CCO[C@@]2(C)[C@@H](CO)[C@@H]1c1cccc([N+](=O)[O-])c1 (racemic) | – | > 400 µM | – | – |
| COC(=O)C1=C(C)N2CCO[C@@]2(C)[C@@H](C(=O)OC)[C@@H]1c1cccc([N+](=O)[O-])c1 (racemic) | 3.9 | > 400 µM | 3.4 | Activity (Leishmania tropica [3]): Active |
| COC(=O)C1=C(C)N2CCO[C@@]2(C)[C@@H](C(=O)OCc2ccccc2)[C@@H]1c1cccc([N+](=O)[O-])c1 (racemic) | – | > 400 µM | – | – |
| COC(=O)C1=C(C)N2CCO[C@@]2(C)[C@@H](C(=O)OCc2ccccc2)[C@@H]1c1cccc(Cl)c1 (racemic) | – | > 400 µM | – | – |
| COC(=O)C1=C(C)N2C(=O)[C@H](C)O[C@@]2(C)[C@@H](C(=O)OC)[C@@H]1c1cccc(Cl)c1 (racemic) | – | > 400 µM | – | – |
| COC(=O)C1=C(C)N2CCO[C@@]2(C)[C@@H](C(=O)OC)[C@@H]1c1ccc[nH]1 (racemic) | 1.3 | > 400 µM | 1.9 | Activity (Leishmania tropica [3]): Active |
| COC(=O)C1=C(C)N2CCS[C@@]2(C)[C@@H](C(=O)OC)[C@@H]1c1cccc(Cl)c1 (racemic) | 2.2 | > 400 µM | 3.5 | Activity (Leishmania tropica [3]): Active |
| COC(=O)C1=C(C)N2CCCO[C@@]2(C)[C@@H](C(=O)OC)[C@@H]1c1cccc(Cl)c1 (racemic) | 3.2 | > 400 µM | 1.5 | Activity (Leishmania tropica [3]): Active |
| C=CCOC(=O)[C@H]1[C@H](c2cccc(Cl)c2)C(C(=O)OC)=C(C)N2CCO[C@@]12C (racemic) | >5 | – | – | – |
| COc1cccc2c1C(=O)c1c(O)c3c(c(O)c1C2=O)C[C@@](O)(C(C)=O)C[C@@H]3O[C@H]1C[C@H](N)[C@H](O)[C@H](C)O1 [DAUNORUBICIN] | – | 26.9 µM | – | Ratio IC50 (Leishmania tropica [4]): 64; IC50 (Leishmania tropica [5]): 2.8 µM; IC50 (Leishmania tropica [6]): 180 µM |
| CCCCCCCCCCCCCCCCOP(=O)([O-])OCC[N+](C)(C)C [MILTEFOSINE] | – | 7 µM | – | Ratio IC50 (Leishmania tropica [4]): 22; IC50 (Leishmania tropica [5]): 10.9 µM; IC50 (Leishmania tropica [6]): 240 µM |
